In ChEMBL document CHEMBL5120830, “New aldo-keto reductase 1C3 (AKR1C3) inhibitors based on the hydroxytriazole scaffold” (Eur J Med Chem, 2022):
Converted amounts (≈) assume the structure as drawn. The source made the active and inactive calls. The calls are words filed in the database; no cut-off is given here.

Experiments:
[1] = target: T1, Aldo-keto reductase family 1 member C3 (Homo sapiens, UniProt P42330); test: Inhibition of recombinant human AKR1C3 transfected in Escherichia coli BL21 (DE) assessed as reduction in NADPH production using S-tetralol as substrate by fluorescence based analysis
T1 sequence (P42330 whole entry): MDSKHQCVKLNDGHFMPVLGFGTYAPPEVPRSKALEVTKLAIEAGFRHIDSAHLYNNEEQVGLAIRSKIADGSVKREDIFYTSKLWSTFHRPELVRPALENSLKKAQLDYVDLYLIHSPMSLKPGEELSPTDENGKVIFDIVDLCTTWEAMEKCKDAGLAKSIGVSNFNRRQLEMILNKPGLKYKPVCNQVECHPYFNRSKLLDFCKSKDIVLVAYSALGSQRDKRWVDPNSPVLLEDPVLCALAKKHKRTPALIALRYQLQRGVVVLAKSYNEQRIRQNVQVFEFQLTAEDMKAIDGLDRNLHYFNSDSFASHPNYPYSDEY
Outline: (§1)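 GST-tagged human AKR1C2 or AKR1C3 made in bacteria (IPTG 0.5 mM, 2 h), purified on glutathione sepharose and thrombin-cleaved. Assay in 100 mM phosphate pH 7 with 200 μM NADP+ and 10% EtOH at 37 °C. S-tetralol was 15 μM for AKR1C2 and 160 μM for AKR1C3. NADPH fluorescence read at 340/460 nm. Inhibition from initial velocities versus solvent controls; ≥3 experiments in triplicate.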

[2] = Lipophilicity, logD of the compound in n-octanol and phosphate buffer at pH 7.4 incubated for 4 hrs by UV-Vis spectrophotometer based shake flask method; assay type: physicochemical
Outline: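 Shake-flask logD between n-octanol and 50 mM PBS pH 7.4 (ionic strength 0.15 M, KCl). The phases were pre-saturated for 4 h, then shaken ~20 min with compound and centrifuged. Aqueous concentration was read by UV at λmax against calibration curves. Each value averages at least six measurements.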

CWR22R [3] = test: Antiproliferative activity against human 22Rv1 cells expressing AKR1C3 assessed as inhibition of cell growth incubated for 72 hrs by SRB assay; assay type: functional, cell-based; settings: 22Rv1, 72 h
Outline: (§2)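 22RV1 cells in RPMI with 10% FCS, 37 °C, 5% CO2. Seeded at 10,000/well in medium with 10% charcoal-stripped serum and left 24 h. Inhibitor dilutions in DMSO added in triplicate for 72 h; DMSO controls at most 1% v/v. Growth read by sulforhodamine B colorimetric assay. IC50 from the mean of three separate experiments.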

[4] = target: T2, Aldo-keto reductase family 1 member C2 (Homo sapiens) (UniProt P52895); test: Inhibition of recombinant human AKR1C2 transfected in Escherichia coli BL21 (DE) assessed as reduction in NADPH production at 100 uM using S-tetralol as substrate by fluorescence based analysis relative to control; outline: as §1
T2 sequence (whole entry): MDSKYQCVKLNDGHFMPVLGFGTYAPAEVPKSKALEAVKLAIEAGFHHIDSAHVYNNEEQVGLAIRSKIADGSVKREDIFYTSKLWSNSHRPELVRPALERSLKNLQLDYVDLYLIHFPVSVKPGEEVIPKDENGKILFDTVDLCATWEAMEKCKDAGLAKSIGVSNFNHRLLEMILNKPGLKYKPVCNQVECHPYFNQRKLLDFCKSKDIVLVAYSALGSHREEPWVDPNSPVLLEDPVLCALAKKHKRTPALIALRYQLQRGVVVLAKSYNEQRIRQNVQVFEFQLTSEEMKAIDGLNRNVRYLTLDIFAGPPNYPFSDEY

[5] = Solubility of the compound in PBS at pH 7.4 incubated for 24 hrs by UHPLC analysis; assay type: physicochemical
Outline: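 About 1 mg of solid was shaken in 1 mL of 50 mM PBS pH 7.4 at 25 °C for 24 h, then filtered (0.45 μm). The filtrate was run on C18 UHPLC with a water/methanol gradient in 0.1% TFA, read at 254 and 230 nm. Concentration came from external calibration over 1-200 μM; detection limit 1 μM.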

CWR22R [6] = test: Antiproliferative activity against human 22Rv1 cells expressing AKR1C3 assessed as reduction in cell viability at 100 uM incubated for 72 hrs by SRB assay relative to control; assay type: functional; outline: as §2
[7] = Ionization constant, pKa of the compound by potentiometric titration method; assay type: physicochemical
Outline: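 pKa was measured by potentiometric titration on a Sirius T3 in MDM cosolvent (20% acetonitrile, 20% dioxane, 20% methanol), with added percentages varied.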

[8] = target: T2, Aldo-keto reductase family 1 member C2 (Homo sapiens); test: Inhibition of recombinant human AKR1C2 transfected in Escherichia coli BL21 (DE) assessed as reduction in NADPH production at 50 uM using S-tetralol as substrate by fluorescence based analysis relative to control; outline: as §1
[9] = Inhibition of androstenedione induced testosterone production in human 22Rv1 cells expressing AKR1C3 assessed as reduction in testosterone level to 0.5 uM pretreated for 1 hr followed by androstenedione addition and measured after 24 hrs by ELISA relative to control; assay type: functional, CWR22R; settings: time 25 hrs
Outline: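 22RV1 cells seeded at 30,000/well in medium with 10% charcoal-stripped serum and left 24 h. Inhibitor added 1 h before 30 nM androstenedione, then 24 h more. Supernatant (1:2) assayed for testosterone by ELISA read at 405 nm against a standard curve. Mean of three experiments, each in triplicate.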

CWR22R [10] = test: Inhibition of prostate specific antigen expression in human 22Rv1 cells expressing AKR1C3 at 5 to 50 uM incubated for 72 hrs by Western blot analysis; assay type: functional, cell-based; settings: dose 5-50 µM
Outline: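 22RV1 cells seeded at 300,000/well in charcoal-stripped serum medium for 24 h, then treated 72 h at 5 or 50 μM in DMSO (≤0.5% v/v). RIPA lysates of 30 μg protein blotted with anti-PSA (1:500, overnight 4 °C) and HRP secondary. β-actin was the loading control. Densitometric PSA/β-actin as fold change; duplicate.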

CWR22R [11] = test: Antiproliferative activity against human 22Rv1 cells expressing AKR1C3 assessed as reduction in cell viability at 40 to 60 uM incubated for 72 hrs in presence of abiraterone by SRB assay relative to either drug alone; assay type: functional; settings: dose 40-60 µM
Outline: (§3)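 Co-treatment in 22RV1 cells seeded in charcoal-stripped serum medium. Test compound at 40 or 60 μM was given for 72 h with 10 μM abiraterone or 30 μM enzalutamide, or with no drug. Growth was read by SRB assay and expressed as % T/C (mean OD treated / mean OD control × 100).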

CWR22R [12] = test: Antiproliferative activity against human 22Rv1 cells expressing AKR1C3 assessed as reduction in cell viability at 40 to 60 uM incubated for 72 hrs in presence of , enzalutamide by SRB assay relative to either drug alone; assay type: functional; settings: dose 40-60 µM; outline: as §3
[13] = target: T2, Aldo-keto reductase family 1 member C2 (Homo sapiens); test: Inhibition of recombinant human AKR1C2 transfected in Escherichia coli BL21 (DE) assessed as reduction in NADPH production at 20 uM using S-tetralol as substrate by fluorescence based analysis relative to control; outline: as §1
[14] = target: T3, Aldo-keto reductase family 1 member C2 (Homo sapiens, UniProt P52895); test: Inhibition of recombinant human AKR1C2 transfected in Escherichia coli BL21 assessed as reduction in NADP+-dependent S-tetralol oxidation incubated for 20 mins by absorbance based analysis
T3 sequence (P52895 whole entry): T2 sequence (whole entry)

IC50 [1]	logD at 4 h [2]	inhibition [4]	solubility at 24 h [5]	pKa [7]	inhibition [8]	inhibition [13]	IC50 [14]	SMILES	IC50 (CWR22R [3])	Activity (CWR22R [6])	inhibition at 0.5 µM [9]	inhibition (CWR22R [10])	Activity (CWR22R [11])	Activity (CWR22R [12])
0.4 µM	2.47	33.6%	6.91 µM (≈ 3.18 µg/mL)					COc1ccc(Cn2nnc(O)c2C(=O)Nc2cc(C(F)(F)F)cc(C(F)(F)F)c2)cc1	33.8 µM					
1.63 µM	2.19		1.25 µM (≈ 0.551 µg/mL)					COc1ccc(Cn2nnc(O)c2C(=O)Nc2ccc3c(c2)ncn3-c2ccccc2)cc1	> 100 µM	36.88%				
0.26 µM	2.5	45.3%	< 1 µM					COc1ccc(Cn2nnc(O)c2C(=O)Nc2cccc(-c3cccc(OC)c3)c2)cc1	59 µM					
0.19 µM	2.16	7.32%	10.8 µM (≈ 4.3 µg/mL)	4.5				COc1ccc(Cc2onc(O)c2C(=O)Nc2cccc(-c3ccccc3)c2)cc1	54.8 µM					
0.21 µM	2.25	38.5%	40.3 µM (≈ 16.8 µg/mL)	4.9				COc1ccc(Cn2nnc(O)c2C(=O)Nc2cccc(-c3cccc(O)c3)c2)cc1	75.7 µM					
0.22 µM	2.59		< 1 µM		31.6%			COc1ccc(Cn2nnc(O)c2C(=O)Nc2cccc(-c3ccc(OC)cc3)c2)cc1	50.1 µM					
0.31 µM	2.19	37.9%	2.05 µM (≈ 0.854 µg/mL)					COc1ccc(Cn2nnc(O)c2C(=O)Nc2cccc(-c3ccc(O)cc3)c2)cc1	67.5 µM					
	1.1	59.9%	21.2 µM (≈ 8.32 µg/mL)					COc1ccc(Cn2nnc(O)c2C(=O)Nc2cccc(C(F)(F)F)c2)cc1						
0.069 µM	2.3	30.5%	< 1 µM					COc1ccc(Cn2nnc(O)c2C(=O)Nc2cccc(-c3ccccc3)c2)cc1	52.1 µM		20%	Active	>20%	30%
0.27 µM		57.8%	< 1 µM					COc1ccc(Cn2nnc(O)c2C(=O)Nc2ccc(Oc3ccccc3)cc2)cc1	58.2 µM					
0.47 µM	2.19		< 1 µM			30%		COc1ccc(Cn2nnc(O)c2C(=O)Nc2ccc(-c3ccccc3)cc2)cc1	57.9 µM					
							> 20 µM	COc1ccc2[nH]c(C(=O)N3CCC(CC(C)(C)O)CC3)cc2c1 [ASP-9521]						
0.11 µM		72.8%	< 1 µM					COc1ccc(Cn2nnc(O)c2C(=O)Nc2cccc(Oc3ccccc3)c2)cc1	65 µM			Active	>20%	50%
